This note sets out measurements from the array DNA melting data of Ke et al. (doi:10.1101/2024.01.08.574731).

Data set [1] is described as follows: melting temperature; fluorescence melt of hairpins on a sequencing array, two-state fit, raised by 9.35 °C to match UV melts. The settings on record: sodium 0.088 M. In outline:
(§1)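 To match UV melts, fitted temperatures were raised by 9.35 °C. These fits were bootstrapped two-state models that gave melting temperature and folding enthalpy, combined by inverse variance over four replicates. The input was normalised Cy3 fluorescence of library hairpins with annealed Cy3 and quencher oligos on a sequenced MiSeq flow cell, imaged in 50 mM Na-HEPES pH 8.0, 25 mM NaCl in 2.5 °C steps up to 60 °C.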

Data set [2] in a line: folding enthalpy; higher = less favourable; fluorescence melt of hairpins on a sequencing array, two-state fit. As to conditions: sodium 0.088 M. The essentials: as §1

As to GACCAGGGAAACCTAGTC (((.(((....))).))), the Tm in data set [1] stood at 32.7 °C. The folding enthalpy in data set [2] is -16.9 kcal/mol.

GACCATGGAAACATGGTC (((((((....))))))): in data set [1], the Tm worked out at 65.1 °C. Besides, in data set [2], the folding enthalpy was -43.1 kcal/mol.

As for GACCCACGAAAGTGCGTC (((.(((....))).))), in data set [1], the Tm stood at 46.7 °C. In data set [2], the folding enthalpy is -26.1 kcal/mol.

Turning to GACCCACGAAAGTGGTC (((.(((....)))))), the Tm in data set [1] turned out to be 51.5 °C. In addition, in data set [2], the folding enthalpy was -13.3 kcal/mol.

With GACCCCCGAAAGGGTGTC (((.(((....))).))), the Tm in data set [1] was found to be 51.8 °C. Further, the folding enthalpy in data set [2] is -25 kcal/mol.

Take GACCCCGAAAGGGAAGTC ((((((....)))..))): the Tm in data set [1] came to 42.1 °C. In addition, the folding enthalpy in data set [2] is -16.1 kcal/mol.

Regarding GACCCCGAAAGGGGCGTC ((((((....)))..))), the Tm in data set [1] is 61.4 °C. Further, the folding enthalpy in data set [2] was -11.7 kcal/mol.

For the sequence GACCCCGAAAGGGGTGTC ((((((....)))..))), the Tm in data set [1] was 60.6 °C. In data set [2], the folding enthalpy was -9.59 kcal/mol.

As for GACCCCGGAAACGGGGCC (.(((((....))))).), the Tm in data set [1] came to 53.6 °C. Besides, the folding enthalpy in data set [2] is -12.9 kcal/mol.

For the sequence GACCCGACGAAAGTCGTC (((..(((....)))))), the Tm in data set [1] turned out to be 25.9 °C. In addition, in data set [2], the folding enthalpy was -6.62 kcal/mol.

For GACCCGCGAAAGCGGTC (((.(((....)))))), the Tm in data set [1] turned out to be 52.1 °C. Moreover, the folding enthalpy in data set [2] was -10 kcal/mol.

For GACCCTGGAAACAAGGTC ((((.((....)).)))), in data set [1], the Tm amounted to 35.3 °C. In data set [2], the folding enthalpy was -27.1 kcal/mol.

GACCCTGGAAACAGGGCC (.(((((....))))).): the Tm in data set [1] came out at 47.2 °C. The folding enthalpy in data set [2] was -17.2 kcal/mol.

As for GACCGCCGAAAGGCAGTC (((.(((....))).))), the Tm in data set [1] was 54.3 °C. Also, the folding enthalpy in data set [2] is -20.9 kcal/mol.

For GACCGCGAAAGCGAGGTC ((((((....)))..))), the Tm in data set [1] came to 56.6 °C. In addition, in data set [2], the folding enthalpy is -19.2 kcal/mol.

GACCGCGAAAGCGCCGTC ((((((....)))..))): the Tm in data set [1] came to 36.6 °C. Besides, in data set [2], the folding enthalpy was -14.1 kcal/mol.

Turning to GACCGCGAAAGCGTAGTC ((((((....)))..))), the Tm in data set [1] worked out at 46.5 °C. For the same sequence, in data set [2], the folding enthalpy was -14.6 kcal/mol.

Consider GACCGCGAAAGCGTGGTC ((((((....)))..))), for which, in data set [1], the Tm amounted to 50.9 °C. Further, the folding enthalpy in data set [2] is -18.6 kcal/mol.

With GACCGCGGAAACACGGCC (.(((.(....).))).), in data set [1], the Tm was determined as 37 °C. Besides, the folding enthalpy in data set [2] is -22.2 kcal/mol.

As for GACCGCGGAAACGCGACC (..((((....))))..), the Tm in data set [1] amounted to 28.9 °C. Moreover, in data set [2], the folding enthalpy was -7.67 kcal/mol.

As for GACCGCGGAAACGCGATC ((.((((....)))).)), in data set [1], the Tm came to 50.7 °C. Further, in data set [2], the folding enthalpy was -14.8 kcal/mol.

As to GACCGGCGAAAGCCTGTC (((.(((....))).))), the Tm in data set [1] came out at 49.6 °C. Besides, the folding enthalpy in data set [2] was -22.3 kcal/mol.

For the sequence GACCGGGGAAACTCGGTC (((((.(....).))))), in data set [1], the Tm was 56.3 °C. The folding enthalpy in data set [2] was -50.3 kcal/mol.

For GACCGTGAAAACGGTC ((((((....)))))), in data set [1], the Tm came out at 68.1 °C. Also, in data set [2], the folding enthalpy is -41.1 kcal/mol.

On to GACCGTGCGAAAGCAGTC (((..(((....)))))), for which the Tm in data set [1] turned out to be 29.6 °C. Also, in data set [2], the folding enthalpy is -11.4 kcal/mol.

Turning to GACCGTGGAAACACGACC (..((((....))))..), the Tm in data set [1] was found to be 28 °C. Moreover, the folding enthalpy in data set [2] is -10.8 kcal/mol.

For the sequence GACCTACGAAAGTAAGTC (((.(((....))).))), the Tm in data set [1] turned out to be 38 °C. Besides, the folding enthalpy in data set [2] is -23.1 kcal/mol.

Turning to GACCTACGAAAGTACGTC (((.(((....))).))), the Tm in data set [1] turned out to be 36.2 °C. Moreover, in data set [2], the folding enthalpy was -24.6 kcal/mol.

As to GACCTAGGAAACTAGGCC (.(((((....))))).), the Tm in data set [1] was 39.5 °C. For the same sequence, in data set [2], the folding enthalpy was -19.3 kcal/mol.

With GACCTCACGAAAGTGGTC (((..(((....)))))), the Tm in data set [1] is 37.4 °C. Also, the folding enthalpy in data set [2] was -20.7 kcal/mol.

Regarding GACCTCCGAAAGGAAGTC (((.(((....))).))), the Tm in data set [1] stood at 44.7 °C. Moreover, the folding enthalpy in data set [2] was -26.1 kcal/mol.

GACCTCGGAAACGAGGCC (.(((((....))))).): in data set [1], the Tm stood at 55.4 °C. Moreover, the folding enthalpy in data set [2] was -13 kcal/mol.

With GACCTGCGAAAGCACGTC (((.(((....))).))), the Tm in data set [1] stood at 42.8 °C. Moreover, in data set [2], the folding enthalpy is -25.4 kcal/mol.

With GACCTGGGAAACTGGGTC ((((..(....)..)))), the Tm in data set [1] was determined as 44.4 °C. In data set [2], the folding enthalpy is -25 kcal/mol.

Regarding GACCTTGAAAAAGGTC ((((((....)))))), in data set [1], the Tm was 56.8 °C. In data set [2], the folding enthalpy was -33.4 kcal/mol.

In the case of GACCTTGGAAACAAGGTC (((((((....))))))), in data set [1], the Tm is 63 °C. The folding enthalpy in data set [2] was -40.6 kcal/mol.

Take GACCTTGGAAACAGGGTC ((((.((....)).)))): in data set [1], the Tm was 47 °C. The folding enthalpy in data set [2] was -31.5 kcal/mol.
